# Assay results: ChEMBL document CHEMBL4732272, “Remodelin Is a Cryptic Assay Interference Chemotype That Does Not Inhibit NAT10-Dependent Cytidine Acetylation” (ACS Med Chem Lett, 2021)
# Calls of active or inactive are those of the source. The calls are words filed in the database; no cut-off is given here.
# Legend:
# [1] = target: T1, RNA cytidine acetyltransferase (Homo sapiens) (UniProt Q9H0A0); assay: Binding affinity to recombinant NAT10 acetyltransferase domain (494 to 753 residues) (unknown origin) by isothermal titration calorimetry
# T1 sequence (whole entry): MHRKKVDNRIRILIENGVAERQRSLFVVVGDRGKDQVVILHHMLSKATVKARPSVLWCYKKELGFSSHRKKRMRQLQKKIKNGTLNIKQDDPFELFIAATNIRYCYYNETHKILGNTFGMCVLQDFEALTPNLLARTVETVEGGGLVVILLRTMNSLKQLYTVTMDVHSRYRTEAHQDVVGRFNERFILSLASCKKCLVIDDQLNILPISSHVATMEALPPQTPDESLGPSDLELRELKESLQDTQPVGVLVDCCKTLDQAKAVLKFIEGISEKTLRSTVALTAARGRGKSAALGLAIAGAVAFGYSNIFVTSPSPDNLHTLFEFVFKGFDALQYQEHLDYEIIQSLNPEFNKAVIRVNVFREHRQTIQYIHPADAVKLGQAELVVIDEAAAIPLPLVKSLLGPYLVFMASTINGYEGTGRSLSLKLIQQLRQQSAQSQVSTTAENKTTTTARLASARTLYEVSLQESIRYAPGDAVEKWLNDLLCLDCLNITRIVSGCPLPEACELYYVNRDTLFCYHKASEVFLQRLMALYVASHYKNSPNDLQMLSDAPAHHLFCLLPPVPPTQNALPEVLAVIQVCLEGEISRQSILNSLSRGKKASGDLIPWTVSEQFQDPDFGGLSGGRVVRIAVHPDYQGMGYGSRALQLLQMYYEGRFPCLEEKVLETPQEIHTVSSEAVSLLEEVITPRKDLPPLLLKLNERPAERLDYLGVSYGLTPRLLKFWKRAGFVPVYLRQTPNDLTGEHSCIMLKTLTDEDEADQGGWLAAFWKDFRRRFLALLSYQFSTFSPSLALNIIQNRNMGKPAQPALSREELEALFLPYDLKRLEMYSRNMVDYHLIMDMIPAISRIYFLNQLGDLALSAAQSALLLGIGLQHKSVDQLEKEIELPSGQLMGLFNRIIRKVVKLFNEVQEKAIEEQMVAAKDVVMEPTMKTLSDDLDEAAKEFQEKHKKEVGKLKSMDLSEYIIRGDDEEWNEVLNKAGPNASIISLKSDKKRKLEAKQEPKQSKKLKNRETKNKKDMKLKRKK
# Summary of the method: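 Recombinant NAT10 acetyltransferase domain (residues 494–753) titrated with acetyl-CoA or remodelin by isothermal titration calorimetry.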
# [2] = target: T1, RNA cytidine acetyltransferase (Homo sapiens); assay: Stabilization of full length recombinant NAT10 (unknown origin) by DSLS based analysis
# Summary of the method: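 Full-length recombinant NAT10 thermal stability measured by differential static light scattering with ATP, acetyl-CoA or remodelin added.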
# K562 [3] = assay: Covalent protein binding in human K562 cells by rhodamine azide based fluorescence analysis; format: functional, cell-based; conditions: dose 10-100 µM
# Summary of the method: (§1)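 K562 cancer cell lysates incubated with clickable probes across a dose range (down to 10 μM), then click-labelled with rhodamine azide to visualise proteome labelling; competition run with remodelin added.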
# [4] = Stability of the compound in DMSO-d6 solution assessed as discoloration to dark brown colour in presence of light; format: physicochemical
# Summary of the method: (§2)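 Remodelin solutions followed over time: in aqueous buffer kept from light for 7 days; in DMSO monitored for darkening colour and new aromatic NMR resonances.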
# K562 [5] = assay: Covalent protein binding in human K562 cells at 10 to 100 uM in presence of remodelin by rhodamine azide based fluorescence analysis; format: functional, cell-based; conditions: dose 10-100 µM; summary of the method: as §1
# [6] = Stability of the light-protected compound in aqueous buffer measured for 7 days; format: physicochemical; conditions: 168 h, time 7 day; summary of the method: as §2
# [7] = Redox activity of the compound assessed as H2O2 producion at 250 uM by horseradish peroxidase-phenol red counter screen based assay; format: physicochemical
# [8] = Aggregation property of the compound assessed as detergent sensitive inhibition of beta-lactamase AmpC at 33 to 100 uM; format: physicochemical; conditions: dose 33-100 µM
# [9] = Stability of the compound in DMSO-d6 solution assessed as drug degradation measured after 24 hrs by NMR analysis; format: physicochemical
# [10] = Redox activity of the compound assessed as H2O2 production at 250 uM in presence of DTT by horseradish peroxidase-phenol red counter screen based assay; format: physicochemical
# [11] = Aggregation property of peptides assessed as colloidal aggregate formation at 25 uM by dynamic light scattering analysis; format: physicochemical
# [12] = target: T1, RNA cytidine acetyltransferase (Homo sapiens); assay: Inhibition of NAT10-catalyzed RNA cytidine acetylation in human HeLa cells assessed as decrease in ac4C at helix 45 of 18S rRNA at 50 uM after 4 days by UV-HPLC analysis; format: cell-based; conditions: time 4.0 day
# Summary of the method: (§3)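 Helix 34 and helix 45 ac4C of 18S rRNA analysed […] by UV-HPLC after cells were treated with remodelin at 50 μM for 4 d; NAT10 KD cells served as comparator.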
# [13] = target: T1, RNA cytidine acetyltransferase (Homo sapiens); assay: Inhibition of NAT10-catalyzed RNA cytidine acetylation in human HeLa cells assessed as decrease in ac4C level at 10 to 50 uM after 24 to 48 hrs by dot blot assay; format: cell-based; conditions: dose 10-50 µM, time 24-48 hrs
# Tubulin (Homo sapiens) = Tubulin (Homo sapiens) (UniProt P68371+Q9H4B7+P0DPH7+P68366+Q13509+Q71U36+P04350+Q3ZCM7+P07437+P68363+Q9BQE3+Q6PEY2+Q13885+Q9BVA1+Q9BUF5); assay: Induction of tubulin acetylation in human HEK293T cells at 10 to 50 uM measured after 48 hrs by western blot analysis; format: cell-based; conditions: dose 10-50 µM
# [14] = target: T1, RNA cytidine acetyltransferase (Homo sapiens); assay: Inhibition of NAT10-catalyzed RNA cytidine acetylation in human HeLa cells assessed as decrease in ac4C at helix 34 of 18S rRNA at 50 uM after 4 days by UV-HPLC analysis; format: cell-based; conditions: time 4.0 day; summary of the method: as §3
# [15] = Thiol-reactivity using La antigen containing reactive cysteine C232 and C245 in presence of DTT by ALARM NMR analysis; format: ADME
# [16] = target: T1, RNA cytidine acetyltransferase (Homo sapiens); assay: Inhibition of NAT10-catalyzed RNA cytidine acetylation in human HeLa cells assessed as decrease in ac4C at helix 45 of 18S rRNA at 50 uM after 48 hrs by nucleotide resolution sequencing analysis; format: cell-based
# Summary of the method: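 Helix 45 of 18S rRNA (C1842) read by nucleotide-resolution ac4C sequencing after 50 μM remodelin for 48 h; C→T change at the site scored as ac4C present, no mutation as loss; NAT10 KD as comparator.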
# [17] = target: T1, RNA cytidine acetyltransferase (Homo sapiens); assay: Inhibition of NAT10-catalyzed RNA cytidine acetylation in human HeLa cells assessed as decrease in ac4C level at 50 uM after 48 hrs by Northern blot assay; format: cell-based
# Summary of the method: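 Following 48 h remodelin treatment, RNA probed by dot blot or Northern blot with an anti-ac4C antibody.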
# [18] = target: T1, RNA cytidine acetyltransferase (Homo sapiens); assay: Inhibition of NAT10-catalyzed RNA cytidine acetylation in human HeLa cells assessed as decrease in ac4C level at 10 to 50 uM after 48 hrs by LC-MS assay; format: cell-based; conditions: dose 10-50 µM
# Summary of the method: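 Wild-type cells treated with remodelin for 48 h; RNA ac4C levels quantified by LC-MS, with CRISPR-Cas9 NAT10 disruption as comparator.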
# [19] = Thiol reactivity with CoA at 1 to 50 uM measured after 30 mins by DACM thiol consumption assay; format: ADME; conditions: 0.5 h, dose 1-50 µM
smiles,measurement,setting,value
CC(=O)SCCNC(=O)CCNC(=O)[C@H](O)C(C)(C)COP(=O)(O)OP(=O)(O)OC[C@H]1O[C@@H](n2cnc3c(N)ncnc32)[C@H](O)[C@@H]1OP(=O)(O)O,Activity,[1],Active
same,Activity,[2],Active
C#CCN(N=C1CCCC1)c1nc(-c2ccc(Cl)cc2)cs1,Activity,K562 [3],Dose-dependent effect
Nc1ncnc2c1ncn2[C@@H]1O[C@H](COP(=O)(O)OP(=O)(O)OP(=O)(O)O)[C@@H](O)[C@H]1O,Activity,[2],Active
C#CCNC(=O)c1ccc(-c2csc(NN=C3CCCC3)n2)cc1,Stabilty,[4],Unstable
same,Activity,K562 [3],Dose-dependent effect
same,Activity,K562 [5],inactive
N#Cc1ccc(-c2csc(NN=C3CCCC3)n2)cc1,Stabilty,[6],Stable
same,Activity,[7],Not Active
same,Stabilty,[4],Unstable
same,Activity,[1],inactive
same,Activity,[8],Not Active
same,Stabilty,[9],Unstable
same,Activity,[10],Not Active
same,Activity,[11],Active
same,inhibition,[12],inactive
same,inhibition,[13],inactive
same,Activity,Tubulin (Homo sapiens),inactive
same,inhibition,[14],inactive
same,Activity,[15],Active
same,inhibition,[16],inactive
same,inhibition,[17],inactive
same,inhibition,[18],inactive
same,Activity,[2],inactive
same,Activity,[19],Not Active
